Experimental data as given in ChEMBL document CHEMBL2311423, “Novel carbocyclic nucleoside analogs suppress glomerular mesangial cells proliferation and matrix protein accumulation through ROS-dependent mechanism in the diabetic milieu” (Bioorg Med Chem Lett, 2013).
Active and inactive are the calls of the source. The rule behind the calls is not given here.

Legend:
Assay type in all cases: functional
[1] = Antidiabetic nephropathic activity in rat glomerular mesangial cells assessed as reduction of high-glucose induced fibronectin expression at 10 uM treated 12 to 24 hrs after serum-deprivation measured after 24 hrs by Western blot analysis relative to beta-actin expression
[2] = Antidiabetic nephropathic activity in rat glomerular mesangial cells assessed as reduction of high-glucose induced fibronectin expression at 1 uM treated 12 to 24 hrs after serum-deprivation measured after 24 hrs by Western blot analysis relative to beta-actin expression
[3] = Antidiabetic nephropathic activity in rat glomerular mesangial cells assessed as reduction of high-glucose induced NADPH-dependent ROS production by measuring NADPH oxidase activity at 1 uM treated 12 after serum-deprivation measured after 24 hrs by DHE staining
Summary of the method: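 Rat glomerular mesangial cells serum-deprived 12 h, then given high glucose (25 mM) for 24 h with or without compound. NADPH-dependent superoxide generation (NADPH oxidase activity) measured in parallel with DHE staining. Superoxide expressed as relative light units per mg protein.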

Rattus norvegicus = species: Rattus norvegicus; assay: Antidiabetic nephropathic activity in rat glomerular mesangial cells assessed as reduction of high-glucose induced cell proliferation at 1 to 10 uM treated 12 after serum-deprivation measured after 24 hrs by MTT assay
Summary of the method: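 Rat glomerular mesangial cells serum-deprived 12 h, then given high glucose (25 mM) for 24 h with or without compound at different concentrations. Proliferation read by MTT assay after 24 h, compared against normal-glucose cells.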

Row | SMILES | Activity [1] [a.u.] | Activity [2] [a.u.] | Activity [3] | Activity (Rattus norvegicus)
1 | CCOC(=O)[C@@H]1CC(n2cc(C)c(=O)n(C(=O)c3ccccc3)c2=O)C[C@H]1C(=O)OCC (racemic) | 20 | 25 | Active | Active
2 | CC(=O)OC[C@@H]1CC(n2cc(C)c(=O)n(C(=O)c3ccccc3)c2=O)C[C@H]1COC(C)=O (racemic) | 53 | 59 | – | –
3 | CC(=O)OC[C@@H]1C[C@@H](n2cc(C)c(=O)n(C(=O)c3ccccc3)c2=O)C[C@@H]1COC(C)=O | 40 | 65 | – | –
4 | CCOC(=O)[C@H]1C[C@H](n2cc(C)c(=O)n(C(=O)c3ccccc3)c2=O)C[C@H]1C(=O)OCC | 66 | 68 | – | –
5 | CC(=O)OC[C@@H]1CC(n2ccc(=O)n(C(=O)c3ccccc3)c2=O)C[C@H]1COC(C)=O (racemic) | 52 | 55 | – | –
6 | CCOC(=O)[C@@H]1CC(n2ccc(=O)n(C(=O)c3ccccc3)c2=O)C[C@H]1C(=O)OCC (racemic) | 60 | 67 | – | –
7 | CCOC(=O)[C@H]1C[C@H](n2ccc(=O)n(C(=O)c3ccccc3)c2=O)C[C@H]1C(=O)OCC | 20 | 26 | Active | Active
8 | CC(=O)OC[C@@H]1C[C@@H](n2ccc(=O)n(C(=O)c3ccccc3)c2=O)C[C@@H]1COC(C)=O | 57 | 64 | – | –
